According to ChEMBL document CHEMBL4145441, “Discovery of N-(5-((5-chloro-4-((2-(isopropylsulfonyl)phenyl)amino)pyrimidin-2-yl)amino)-4-methoxy-2-(4-methyl-1,4-diazepan-1-yl)phenyl)acrylamide (CHMFL-ALK/EGFR-050) as a potent ALK/EGFR dual kinase inhibitor capable of overcoming a variety of ALK/EGFR associated drug resistant mutants in NSCLC” (Eur J Med Chem, 2017):
Activity calls are given as the source filed them. The rule behind the calls is not given here.

Key:
[1] = target: Epidermal growth factor receptor (Homo sapiens, UniProt P00533, T790M); experiment: Inhibition of recombinant human GST-tagged EGFR T790M mutant expressed in Baculovirus expression system using Tyr 4 peptide as substrate after 1 hr in presence of ATP by Z-LYTE assay
[2] = Cmax in Sprague-Dawley rat at 10 mg/kg, po; type: ADME, organism-based; parameters: dose 10 mg/kg, route oral; details: in vivo
Procedure, shortened: (§1)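 Rats dosed once intravenously at 1 mg/kg or orally at 10 mg/kg. Plasma exposure parameters derived: AUC0-t, AUC0-∞, MRT(0-t), Cmax, Tmax, T1/2 and oral bioavailability (F%). Values reported as mean ± spread.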

[3] = Half life in Sprague-Dawley rat at 10 mg/kg, po; type: ADME, organism-based; details: in vivo; procedure, shortened: as §1
A549 = experiment: Cell cycle arrest in human A549 cells assessed as accumulation at G0/G1 phase at 0.03 to 1 uM after 24 hrs by propidium iodide/RNase staining-based flow cytometry; type: functional
NCI-H3122 [4] = experiment: Antitumor activity against human NCI-H3122 cells xenografted in nu/nu mouse assessed as tumor growth inhibition at 40 mg/kg, po qd administered for 28 days; type: functional; details: 672 h, read-out: TGI
NCI-H1975 [5] = experiment: Induction of apoptosis in human NCI-H1975 cells assessed as increase in cleaved PARP expression level at 300 nM to 1 uM after 24 hrs by Western blot method; type: functional, cell-based
NCI-H1975 [6] = experiment: Induction of apoptosis in human NCI-H1975 cells xenografted in po dosed nu/nu mouse administered for 21 days by DAB-chromogen-based TUNEL assay
[7] = target: T1, Epidermal growth factor receptor (Homo sapiens, UniProt P00533); experiment: Inhibition of EGFR in human A549 cells assessed as reduction in EGF-induced ERK phosphorylation at Thr202/Tyr204 residues up to 3 uM after 4 hrs by immunoblotting method; type: cell-based
NCI-H3122 [8] = experiment: Cell cycle arrest in human NCI-H3122 cells assessed as accumulation at G0/G1 phase at 0.03 to 0.3 uM after 24 hrs by propidium iodide/RNase staining-based flow cytometry; type: functional
[9] = target: T1, Epidermal growth factor receptor; experiment: Inhibition of EGFR in human A549 cells assessed as reduction in EGF-induced STAT3 phosphorylation at Tyr705 residue up to 3 uM after 4 hrs by immunoblotting method; type: cell-based
[10] = target: T2, ALK tyrosine kinase receptor (Homo sapiens, UniProt Q9UM73); experiment: Inhibition of ALK in human NCI-H3122 cells harboring EML4-fused ALK assessed as reduction in ALK-induced AKT phosphorylation at Ser473 residue up to 3 uM after 2 hrs by immunoblot method; type: cell-based
NCI-H3122 [11] = experiment: Antiproliferative activity against human NCI-H3122 cells harboring EML4-fused ALK varian1 after 72 hrs by CellTiter-Glo assay; type: functional; details: NCI-H3122, 72 h
Procedure, shortened: (§2)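 Antiproliferative GI50 against H1975 and H3122 cells; each GI50 value obtained from triplicate testing.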

[12] = target: T1, Epidermal growth factor receptor; experiment: Inhibition of full length EGFR del19 mutant (unknown origin) expressed in mouse BAF3 cells assessed as decrease in cell proliferation after 72 hrs by CellTiter-Glo assay; type: cell-based
PC-9 [13] = experiment: Cell cycle arrest in human PC9 cells assessed as accumulation at G0/G1 phase at 0.03 to 1 uM after 24 hrs by propidium iodide/RNase staining-based flow cytometry; type: functional
Homo sapiens [14] = organism: Homo sapiens; experiment: Selectivity index, ratio of IC50 for recombinant human GST-tagged EGFR L858R mutant to IC50 for recombinant human GST-tagged EGFR T790M mutant
[15] = test system: Epidermal growth factor receptor (Homo sapiens), P00533 [C797S]; experiment: Inhibition of TEL-fused EGFR C797S mutant (unknown origin) expressed in mouse BAF3 cells assessed as decrease in cell proliferation after 72 hrs by CellTiter-Glo assay; type: cell-based
[16] = test system: Epidermal growth factor receptor (Homo sapiens), P00533 [T790M]; experiment: Inhibition of TEL-fused EGFR T790M mutant (unknown origin) expressed in mouse BAF3 cells assessed as decrease in cell proliferation after 72 hrs by CellTiter-Glo assay; type: cell-based
NCI-H1975 [17] = experiment: Cell cycle arrest in human NCI-H1975 cells assessed as accumulation at G0/G1 phase at 0.03 to 1 uM after 24 hrs by propidium iodide/RNase staining-based flow cytometry; type: functional
NCI-H1975 [18] = experiment: Antiproliferative activity against human NCI-H1975 cells harboring EGFR L858R/T790M mutant after 72 hrs by CellTiter-Glo assay; type: functional; details: NCI-H1975, 72 h; procedure, shortened: as §2
NCI-H3122 [19] = experiment: Induction of apoptosis in human NCI-H3122 cells xenografted in po dosed nu/nu mouse administered for 28 days by DAB-chromogen-based TUNEL assay; type: functional, organism-based
[20] = target: T2, ALK tyrosine kinase receptor; experiment: Inhibition of recombinant human wild-type GST-tagged ALK expressed in Baculovirus expression system using Tyr 1 peptide as substrate after 1 hr by Z-LYTE assay
Target sequence in this assay (Q9UM73 whole entry, the tested form may be a part): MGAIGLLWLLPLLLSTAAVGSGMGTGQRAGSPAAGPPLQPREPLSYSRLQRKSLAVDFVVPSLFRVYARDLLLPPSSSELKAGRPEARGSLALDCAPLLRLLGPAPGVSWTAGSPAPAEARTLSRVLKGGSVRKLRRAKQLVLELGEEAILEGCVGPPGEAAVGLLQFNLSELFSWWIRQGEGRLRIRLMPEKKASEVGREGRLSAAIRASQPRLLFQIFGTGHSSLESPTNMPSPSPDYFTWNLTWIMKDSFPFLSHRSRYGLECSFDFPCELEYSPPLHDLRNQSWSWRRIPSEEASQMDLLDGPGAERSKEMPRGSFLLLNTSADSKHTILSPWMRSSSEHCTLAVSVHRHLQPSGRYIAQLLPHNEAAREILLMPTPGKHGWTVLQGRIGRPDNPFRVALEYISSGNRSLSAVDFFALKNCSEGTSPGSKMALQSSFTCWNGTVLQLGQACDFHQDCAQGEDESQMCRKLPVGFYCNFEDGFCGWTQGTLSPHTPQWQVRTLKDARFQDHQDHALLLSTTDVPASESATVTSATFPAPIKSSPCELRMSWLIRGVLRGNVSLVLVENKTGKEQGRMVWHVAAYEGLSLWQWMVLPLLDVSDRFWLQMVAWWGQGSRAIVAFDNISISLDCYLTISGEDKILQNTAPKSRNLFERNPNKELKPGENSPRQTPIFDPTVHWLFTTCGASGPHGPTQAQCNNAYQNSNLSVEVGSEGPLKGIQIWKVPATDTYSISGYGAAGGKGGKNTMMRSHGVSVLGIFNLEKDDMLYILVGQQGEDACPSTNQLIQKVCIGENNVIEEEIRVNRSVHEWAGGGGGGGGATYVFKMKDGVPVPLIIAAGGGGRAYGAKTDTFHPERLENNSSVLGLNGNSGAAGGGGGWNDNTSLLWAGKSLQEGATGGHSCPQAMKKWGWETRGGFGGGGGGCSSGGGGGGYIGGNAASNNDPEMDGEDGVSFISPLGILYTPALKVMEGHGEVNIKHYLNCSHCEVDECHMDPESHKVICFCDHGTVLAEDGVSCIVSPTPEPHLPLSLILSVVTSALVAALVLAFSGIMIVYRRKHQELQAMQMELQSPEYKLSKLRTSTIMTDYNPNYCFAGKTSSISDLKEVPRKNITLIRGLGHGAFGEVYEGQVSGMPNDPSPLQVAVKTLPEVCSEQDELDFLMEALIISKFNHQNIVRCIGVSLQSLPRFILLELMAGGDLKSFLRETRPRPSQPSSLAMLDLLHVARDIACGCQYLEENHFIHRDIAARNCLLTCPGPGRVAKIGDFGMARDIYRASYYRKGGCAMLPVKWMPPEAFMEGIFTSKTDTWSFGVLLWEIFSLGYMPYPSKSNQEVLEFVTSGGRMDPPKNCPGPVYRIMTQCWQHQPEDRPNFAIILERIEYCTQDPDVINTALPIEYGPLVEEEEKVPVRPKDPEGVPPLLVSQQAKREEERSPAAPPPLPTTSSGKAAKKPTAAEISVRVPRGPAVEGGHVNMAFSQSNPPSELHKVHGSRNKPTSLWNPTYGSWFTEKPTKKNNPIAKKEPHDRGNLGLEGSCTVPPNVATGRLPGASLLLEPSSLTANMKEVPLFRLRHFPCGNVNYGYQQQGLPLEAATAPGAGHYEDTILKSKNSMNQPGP

[21] = target: T1, Epidermal growth factor receptor; experiment: Inhibition of EGFR phosphorylation at Y1068 in human A549 cells at 300 nM after 4 hrs by immunoblotting method; type: cell-based
[22] = Tmax in Sprague-Dawley rat at 10 mg/kg, po; type: ADME, organism-based; details: in vivo
Procedure, shortened: (§3)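 Pharmacokinetics in rats given a single dose either intravenously at 1 mg/kg or orally at 10 mg/kg. Plasma parameters derived include AUC0-t, AUC0-∞, MRT(0-t), Cmax, Tmax, T1/2 and oral F (%).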

[23] = test system: ALK tyrosine kinase receptor (Homo sapiens), Q9UM73 [F1174L]
[24] = target: T1, Epidermal growth factor receptor; experiment: Inhibition of EGFR phosphorylation at Y1068 in human PC9 cells at 30 nM after 4 hrs by immunoblotting method; type: cell-based
Homo sapiens [25] = organism: Homo sapiens; experiment: Selectivity index, ratio of IC50 for recombinant human wild-type His-tagged EGFR to IC50 for recombinant human GST-tagged EGFR T790M mutant
[26] = target: T1, Epidermal growth factor receptor; experiment: Inhibition of EGFR in human A549 cells assessed as reduction in EGF-induced AKT phosphorylation at Ser473 residue up to 3 uM after 4 hrs by immunoblotting method; type: cell-based
PC-9 [27] = experiment: Induction of apoptosis in human PC9 cells assessed as increase in cleaved PARP expression level at 300 nM to 1 uM after 24 hrs by Western blot method; type: functional, cell-based
Homo sapiens [28] = organism: Homo sapiens; experiment: Selectivity index, ratio of IC50 for recombinant human wild-type His-tagged EGFR to IC50 for recombinant human GST-tagged EGFR L858R/T790M mutant
[29] = MRT (0 to t) in Sprague-Dawley rat at 1 mg/kg, iv; type: ADME, organism-based; details: in vivo; procedure, shortened: as §3
[30] = test system: ALK tyrosine kinase receptor (Homo sapiens), Q9UM73 [C1156Y]
NCI-H3122 [31] = experiment: Induction of apoptosis in human NCI-H3122 cells assessed as increase in cleaved PARP expression level at 300 nM after 24 hrs by Western blot method; type: functional, cell-based
NCI-H1975 [32] = experiment: Antitumor activity against human NCI-H1975 cells xenografted in po dosed nu/nu mouse assessed as tumor growth inhibition administered for 21 days
[33] = AUC (0 to t) in Sprague-Dawley rat at 1 mg/kg, iv; type: ADME, organism-based; details: in vivo; procedure, shortened: as §1

T1 sequence (P00533 whole entry): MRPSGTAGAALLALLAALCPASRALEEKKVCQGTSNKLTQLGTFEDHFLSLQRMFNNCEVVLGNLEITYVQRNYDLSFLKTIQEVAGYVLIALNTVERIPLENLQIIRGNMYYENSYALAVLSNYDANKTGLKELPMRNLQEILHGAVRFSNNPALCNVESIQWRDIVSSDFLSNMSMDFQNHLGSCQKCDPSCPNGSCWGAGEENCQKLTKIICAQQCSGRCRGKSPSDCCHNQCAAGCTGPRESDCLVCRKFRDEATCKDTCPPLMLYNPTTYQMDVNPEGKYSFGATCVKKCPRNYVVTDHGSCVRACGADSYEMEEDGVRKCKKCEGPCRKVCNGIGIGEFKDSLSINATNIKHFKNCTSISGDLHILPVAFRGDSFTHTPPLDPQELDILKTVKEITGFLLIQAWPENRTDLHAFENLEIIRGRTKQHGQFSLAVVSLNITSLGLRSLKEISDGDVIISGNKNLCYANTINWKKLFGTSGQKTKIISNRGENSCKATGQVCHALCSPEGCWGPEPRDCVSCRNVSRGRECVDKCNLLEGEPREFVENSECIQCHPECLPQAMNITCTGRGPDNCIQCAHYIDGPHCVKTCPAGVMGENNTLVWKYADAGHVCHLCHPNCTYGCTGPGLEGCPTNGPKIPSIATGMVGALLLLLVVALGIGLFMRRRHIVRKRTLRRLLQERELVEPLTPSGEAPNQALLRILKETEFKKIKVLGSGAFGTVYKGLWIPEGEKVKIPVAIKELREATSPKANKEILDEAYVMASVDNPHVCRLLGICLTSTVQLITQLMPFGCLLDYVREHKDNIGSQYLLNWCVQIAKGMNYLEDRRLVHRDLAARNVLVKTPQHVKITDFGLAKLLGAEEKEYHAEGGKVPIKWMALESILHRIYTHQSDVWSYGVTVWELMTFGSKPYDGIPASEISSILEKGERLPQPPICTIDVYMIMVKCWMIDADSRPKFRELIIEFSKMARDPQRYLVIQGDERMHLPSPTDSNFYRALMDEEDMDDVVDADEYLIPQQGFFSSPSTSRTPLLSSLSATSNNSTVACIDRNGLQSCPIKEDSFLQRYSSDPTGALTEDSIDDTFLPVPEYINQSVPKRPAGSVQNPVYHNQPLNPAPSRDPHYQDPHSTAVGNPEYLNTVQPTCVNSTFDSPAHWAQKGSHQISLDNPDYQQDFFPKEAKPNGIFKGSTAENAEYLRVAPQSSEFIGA
Chain of ALK tyrosine kinase receptor (Homo sapiens), Q9UM73 [C1156Y] (Q9UM73 whole entry C1156Y, looked up): as the sequence (Q9UM73 whole entry, the tested form may be a part) above, with C1156Y counted along it
Chain of ALK tyrosine kinase receptor (Homo sapiens), Q9UM73 [F1174L] (Q9UM73 whole entry F1174L): as the sequence (Q9UM73 whole entry, the tested form may be a part) above, with F1174L counted along it
Chain of Epidermal growth factor receptor (Homo sapiens, UniProt P00533, T790M) (P00533 25-1210 T790M limits assumed): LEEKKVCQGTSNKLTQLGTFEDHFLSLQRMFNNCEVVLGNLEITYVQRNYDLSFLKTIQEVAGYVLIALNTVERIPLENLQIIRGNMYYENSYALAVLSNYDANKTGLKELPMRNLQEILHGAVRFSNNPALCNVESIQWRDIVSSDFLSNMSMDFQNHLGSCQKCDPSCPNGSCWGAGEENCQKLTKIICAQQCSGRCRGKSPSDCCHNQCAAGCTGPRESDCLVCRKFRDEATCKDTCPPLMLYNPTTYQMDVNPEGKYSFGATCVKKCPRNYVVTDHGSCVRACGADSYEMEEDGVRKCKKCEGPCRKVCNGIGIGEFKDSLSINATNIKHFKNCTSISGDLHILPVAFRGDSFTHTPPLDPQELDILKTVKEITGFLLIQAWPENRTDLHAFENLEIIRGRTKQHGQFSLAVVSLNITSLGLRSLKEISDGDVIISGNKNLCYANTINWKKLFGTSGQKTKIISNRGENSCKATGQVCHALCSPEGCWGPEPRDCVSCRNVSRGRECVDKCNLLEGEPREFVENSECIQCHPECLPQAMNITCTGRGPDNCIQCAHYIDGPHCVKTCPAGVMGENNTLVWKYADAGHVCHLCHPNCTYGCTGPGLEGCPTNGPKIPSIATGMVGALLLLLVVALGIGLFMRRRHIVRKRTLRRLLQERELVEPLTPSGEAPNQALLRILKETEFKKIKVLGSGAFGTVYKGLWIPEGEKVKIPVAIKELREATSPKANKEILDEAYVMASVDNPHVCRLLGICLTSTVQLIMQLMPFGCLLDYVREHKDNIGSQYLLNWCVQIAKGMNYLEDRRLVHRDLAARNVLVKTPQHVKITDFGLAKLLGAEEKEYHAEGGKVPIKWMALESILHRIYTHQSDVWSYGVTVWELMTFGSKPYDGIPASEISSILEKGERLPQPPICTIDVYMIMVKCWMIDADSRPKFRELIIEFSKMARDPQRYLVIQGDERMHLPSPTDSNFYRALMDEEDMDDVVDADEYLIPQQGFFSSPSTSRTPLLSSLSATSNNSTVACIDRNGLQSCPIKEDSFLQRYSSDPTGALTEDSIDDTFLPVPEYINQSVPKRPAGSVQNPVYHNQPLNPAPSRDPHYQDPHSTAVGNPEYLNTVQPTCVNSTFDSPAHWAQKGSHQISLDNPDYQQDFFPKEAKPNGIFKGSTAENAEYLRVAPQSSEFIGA

## C=CC(=O)Nc1cc(Nc2ncc(Cl)c(Nc3ccccc3S(=O)(=O)C(C)C)n2)c(OC)cc1N1CCCN(C)CC1
[1]
  IC50: 3.9 nM
[2]
  Cmax: 283 ng/mL
[3]
  half-life: 1.75 h
A549
  Activity: inactive
NCI-H3122 [4]
  inhibition in vivo at 40 mg/kg: 78.4%
NCI-H1975 [5]
  Activity: Active
NCI-H1975 [6]
  Activity: Dose-dependent effect
[7]
  inhibition: inactive
NCI-H3122 [8]
  Activity: Active
[9]
  inhibition: inactive
[10]
  inhibition: Active
NCI-H3122 [11]
  GI50: < 0.3 nM
[12]
  GI50: 8.5 nM
PC-9 [13]
  Activity: Active
Homo sapiens [14]
  Ratio IC50: 20 to 30
[15]
  GI50: 230 nM
[16]
  GI50: 8 nM
NCI-H1975 [17]
  Activity: Active
NCI-H1975 [18]
  GI50: 15 nM
NCI-H3122 [19]
  Activity: Dose-dependent effect
[20]
  IC50: 9.8 nM
[21]
  inhibition: Active
[22]
  Tmax: 4 h
[23]
  GI50: 29 nM
[24]
  inhibition: Active
Homo sapiens [25]
  Ratio IC50: 20 to 30
[26]
  inhibition: inactive
PC-9 [27]
  Activity: Active
Homo sapiens [28]
  Ratio IC50: 20 to 30
[29]
  MRT last: 0.947 h
[30]
  GI50: 6.9 nM
NCI-H3122 [31]
  Activity: Active
NCI-H1975 [32]
  TGI: Dose-dependent effect
[33]
  AUC(0-t): 707 ng·h/mL
